Results reported in ChEMBL document CHEMBL3232756, “Synthesis and biological evaluation of N-dehydrodipeptidyl-N,N'-dicyclohexylurea analogs” (Eur J Med Chem, 2014).
Converted amounts (≈) assume the structure as drawn.

Experiments:
[1] = tested on: Staphylococcus aureus; assay: Antimicrobial activity against Staphylococcus aureus MTCC 96 at 0.02 ml of 1 mg/ml after 24 hrs by cup plate method; assay type: functional; conditions: MTCC 96, 24 h, read-out: DIZ
Method in brief: (§1)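 Cup-plate diffusion on Mueller-Hinton/nutrient agar swab-streaked with suspension, 6 mm cups bored. Each compound at 1 mg/ml in DMSO, 0.02 ml per cup; DMSO as solvent control. Amoxicillin for bacteria and fluconazole for fungi at 200 and 500 respectively as references. Incubation 37 °C for 24 h. Inhibition zone diameter in mm, triplicate, mean ± SD.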

[2] = tested on: Bacillus subtilis; assay: Antimicrobial activity against Bacillus subtilis MTCC 441 at 0.02 ml of 1 mg/ml after 24 hrs by cup plate method; assay type: functional; conditions: MTCC 441, 24 h, read-out: DIZ; method in brief: as §1
[3] = tested on: Aspergillus niger; assay: Antimicrobial activity against Aspergillus niger MTCC 292 at 0.02 ml of 1 mg/ml after 24 hrs by cup plate method; assay type: functional; conditions: MTCC 292, 24 h, read-out: DIZ; method in brief: as §1
[4] = tested on: Mus musculus; assay: Analgesic activity in Swiss albino mouse assessed as inhibition of acetic acid-induced writhing response at 100 mg/kg, po administered 1 hr before acetic acid challenge after 5 mins; assay type: functional
[5] = tested on: Candida albicans; assay: Antimicrobial activity against Candida albicans MTCC 227 at 0.02 ml of 1 mg/ml after 24 hrs by cup plate method; assay type: functional; conditions: MTCC 227, 24 h, read-out: DIZ; method in brief: as §1
[6] = tested on: Pseudomonas aeruginosa; assay: Antimicrobial activity against Pseudomonas aeruginosa MTCC 1688 at 0.02 ml of 1 mg/ml after 24 hrs by cup plate method; assay type: functional; conditions: MTCC 1688, 24 h, read-out: DIZ; method in brief: as §1
[7] = tested on: Mus musculus; assay: Acute toxicity in Swiss albino mouse assessed as mortality up to 1500 mg/kg, po; assay type: organism-based; parameters: dose 1500 mg/kg, route oral; conditions: in vivo
Method in brief: (§2)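 Swiss albino mice (6–8 weeks, 25–30 g) were dosed orally at 500, 1000 or 1500 mg/kg, following OECD guidelines. Body weight, food and water intake, behavioural patterns and mortality were recorded and compared with a control group.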

[8] = tested on: Brain; assay: Antioxidant activity against lipid peroxidation in Wister rat brain homogenates assessed as thiobarbituric acid reactive substance formation after 30 mins by spectrophotometer analysis; assay type: functional, tissue-based; conditions: 0.5 h
Method in brief: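 Whole brain minus cerebellum from overnight-fasted rats of either sex, 200–220 g. Homogenized 10% w/v in 0.15 M KCl and spun at 800 rpm for 10 min. Reaction incubated 37 °C for 30 min, then TBA:TCA (1:1) and BHT added, heated 80 °C for 20 min, cooled, centrifuged, A532 read.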

[9] = tested on: Mus musculus; assay: Acute toxicity in Swiss albino mouse assessed as gross behavioral changes up to 1500 mg/kg, po; assay type: organism-based; parameters: dose 1500 mg/kg, route oral; conditions: in vivo; method in brief: as §2
[10] = Antioxidant activity assessed as hydroxyl radical scavenging activity after 15 mins; assay type: functional
Method in brief: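 Deoxyribose degradation mix: 2-deoxy-2-ribose 2.8 mM, KH2PO4–KOH 20 mM pH 7.4, FeCl3, EDTA, H2O2 1.0 mM, ascorbic acid, plus compound in methanol. Incubated 1 h at 37 °C. A 0.5 ml aliquot taken with 1 ml 2.8% TCA and 1 ml 1% TBA, heated 90 °C for 15 min, cooled, A532 read. % inhibition against blank.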

[11] = tested on: Rattus norvegicus; assay: Antiinflammatory activity in Wister rat assessed as inhibition of carrageenan-induced paw edema at 100 mg/kg, po administered 1 hr before carrageenan challenge measured after 3 hrs by plethysmograph analysis; assay type: functional
Method in brief: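 Rats of either sex, 150–220 g, food withheld 4 h. Compound or diclofenac sodium 100 mg/kg p.o., or 0.5% sodium CMC at 10 ml/kg as vehicle control, given 1 h before 0.05 ml of 1% carrageenan subplantar into the right hind paw. Paw volume read by water-displacement plethysmograph at 0, 30, 60, 120 and 180 min. % edema inhibition = 100(1−Vt/Vc); n=5, control n=6; ANOVA/Dunnett.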

[12] = tested on: Radical scavenging activity; assay: Antioxidant activity assessed as DPPH radical scavenging activity after 20 to 30 mins; assay type: functional
Method in brief: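 Test solution (2 ml at 25, 50, 75, 100, 125) mixed with 2 ml ethanolic DPPH, held in the dark at ambient temperature 20–30 min, then A517 read against an ethanol blank. Tocopherol used as standard. % scavenging = (Acontrol−Atest)/Acontrol×100, run in triplicate. IC50 read graphically from the % scavenging versus concentration plot.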

[13] = Cytotoxicity against brine shrimps larvae assessed as mortality after 24 hrs; assay type: organism-based; conditions: artemia, in vivo; read-out: ED50
Method in brief: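 Shrimp eggs were hatched in filtered artificial sea water (38 g sea salt/L) in a divided tank. Larvae were exposed in vials at several concentrations under a lamp, and survivors were counted 24 h later. ED50 and 95% confidence intervals were derived from % larvae surviving by Finney probit analysis.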

[14] = Antioxidant activity assessed as trolox equivalents of cupric reducing antioxidant capacity after 30 mins; assay type: functional
Method in brief: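 Mix of 1 ml CuCl2 (10 mM), 1 ml ethanolic neocuproine (7.5 mM), 1 ml ammonium acetate buffer (pH 7.0, 1 M), 1 ml compound or standard solution and 0.1 ml water, total 4.1 ml. A450 read after 30 min against reagent blank. TEAC = ε test/ε Trolox.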

[15] = tested on: Escherichia coli; assay: Antimicrobial activity against Escherichia coli ESS 2231 at 0.02 ml of 1 mg/ml after 24 hrs by cup plate method; assay type: functional; conditions: ESS 2231, 24 h, read-out: DIZ; method in brief: as §1

| SMILES | zone of inhibition at 1000 µg/mL [1] | zone of inhibition at 1000 µg/mL [2] | zone of inhibition at 1000 µg/mL [3] | inhibition in vivo at 100 mg/kg [4] | zone of inhibition at 1000 µg/mL [5] | zone of inhibition at 1000 µg/mL [6] | Activity [7] | IC50 [8] | Activity [9] | IC50 [10] | inhibition in vivo at 100 mg/kg [11] | IC50 [12] | LC50 at 24 h [13] | TEAC (Trolox equivalents) [14] | zone of inhibition at 1000 µg/mL [15] |
| --- | --- | --- | --- | --- | --- | --- | --- | --- | --- | --- | --- | --- | --- | --- | --- |
| O=C(NC(CS)C(=O)N(C(=O)NC1CCCCC1)C1CCCCC1)/C(=C\c1ccccc1)NC(=O)c1ccccc1 (stereo unspecified) | 24.4 mm | 23.2 mm | 18.3 mm | 56.8% | 17.4 mm | 20.6 mm | Non-toxic | 59.5 µM | Non-toxic | 64.4 µM | 43.4% | 44.4 µM | 3.53 mg/L (≈ 6.12 µM) | 3.84 | 25.8 mm |
| Cc1cc(C(C)(C)C)c(O)c(C(C)(C)C)c1 [BUTYLATED HYDROXYTOLUENE] | – | – | – | – | – | – | – | 57.8 µM | – | – | – | – | – | – | – |
| CC(C)c1ccc(/C=C(/NC(=O)c2ccccc2)C(=O)NCC(=O)N(C(=O)NC2CCCCC2)C2CCCCC2)cc1 | 16.4 mm | 18.4 mm | 21.2 mm | 47.4% | 13.1 mm | 17.3 mm | Non-toxic | 60.4 µM | Non-toxic | 60.4 µM | 26% | 61 µM | – | 1.19 | 18.1 mm |
| O=C(NC(CS)C(=O)N(C(=O)NC1CCCCC1)C1CCCCC1)/C(=C\c1ccc(F)cc1)NC(=O)c1ccccc1 (stereo unspecified) | 11.4 mm | 14.5 mm | 18.2 mm | 42% | 17.1 mm | 16.6 mm | Non-toxic | 74.7 µM | Non-toxic | 51 µM | 25% | 58.8 µM | – | 3.6 | 14.3 mm |
| O=C(NC(CS)C(=O)N(C(=O)NC1CCCCC1)C1CCCCC1)/C(=C\c1ccc(O)cc1)NC(=O)c1ccccc1 (stereo unspecified) | 24.8 mm | 24.4 mm | 24.5 mm | 43.2% | 26.6 mm | 20.7 mm | Non-toxic | 54.4 µM | Non-toxic | 54 µM | 41.3% | 47.2 µM | 4.38 mg/L (≈ 7.39 µM) | 3.91 | 23.5 mm |
| O=C1O[C@H]([C@@H](O)CO)C(O)=C1O [ASCORBIC ACID] | – | – | – | – | – | – | – | – | – | 49.9 µM | – | – | – | 2.63 | – |
| COc1ccc(/C=C(/NC(=O)c2ccccc2)C(=O)NC(CS)C(=O)N(C(=O)NC2CCCCC2)C2CCCCC2)cc1 (stereo unspecified) | 19.2 mm | 20.1 mm | 20.3 mm | 36% | 19.8 mm | 17.7 mm | Non-toxic | 127 µM | Non-toxic | 97.2 µM | 31.5% | 88.7 µM | – | 2.91 | 16.4 mm |
| Cc1ccc(/C=C(/NC(=O)c2ccccc2)C(=O)NC(CS)C(=O)N(C(=O)NC2CCCCC2)C2CCCCC2)cc1 (stereo unspecified) | 16.8 mm | 15.8 mm | 15.4 mm | 41.2% | 14.2 mm | 18.4 mm | Non-toxic | 113 µM | Non-toxic | 66.3 µM | 35.5% | 84 µM | – | 2.36 | 22.7 mm |
| O=C(O)Cc1ccccc1Nc1c(Cl)cccc1Cl [DICLOFENAC SODIUM] | – | – | – | – | – | – | – | – | – | – | 66.8% | – | – | – | – |
| CC(=O)Oc1ccccc1C(=O)O [ASPIRIN] | – | – | – | 63.1% | – | – | – | – | – | – | – | – | – | – | – |
| COc1cc(/C=C(/NC(=O)c2ccccc2)C(=O)NC(CS)C(=O)N(C(=O)NC2CCCCC2)C2CCCCC2)ccc1O (stereo unspecified) | 22.1 mm | 20.2 mm | 19.3 mm | 48% | 20.4 mm | 20.8 mm | Non-toxic | 81.6 µM | Non-toxic | 92.8 µM | 38.4% | – | – | 3.6 | 24.6 mm |
| COc1ccc(/C=C(/NC(=O)c2ccccc2)C(=O)NCC(=O)N(C(=O)NC2CCCCC2)C2CCCCC2)cc1 | 14.3 mm | 11.3 mm | 18.8 mm | 39.6% | 19.6 mm | 10.3 mm | Non-toxic | 108 µM | Non-toxic | 92.7 µM | 12% | 92.7 µM | – | 1.24 | 15.8 mm |
| COc1cc([C@@H]2c3cc4c(cc3[C@H](O)[C@H]3COC(=O)[C@H]23)OCO4)cc(OC)c1OC [PODOFILOX] | – | – | – | – | – | – | – | – | – | – | – | – | 3.77 mg/L (≈ 9.1 µM) | – | – |
| O=C(NCC(=O)N(C(=O)NC1CCCCC1)C1CCCCC1)/C(=C\c1ccc(F)cc1)NC(=O)c1ccccc1 | 19.3 mm | 20.1 mm | 20.8 mm | 22% | 19.2 mm | 17.6 mm | Non-toxic | 97.2 µM | Non-toxic | 88.7 µM | 20.6% | 88.7 µM | – | 1.22 | 16.5 mm |
| Cc1ccc(/C=C(/NC(=O)c2ccccc2)C(=O)NCC(=O)N(C(=O)NC2CCCCC2)C2CCCCC2)cc1 | 15.5 mm | 13.2 mm | 14.5 mm | 48.8% | 13.4 mm | 17.6 mm | Non-toxic | 127 µM | Non-toxic | 101 µM | 23.9% | 71.9 µM | – | 1.24 | 13.3 mm |
| O=C(NCC(=O)N(C(=O)NC1CCCCC1)C1CCCCC1)/C(=C\c1ccc(Cl)cc1)NC(=O)c1ccccc1 | 11.8 mm | 13.5 mm | 13.5 mm | 27.6% | 12.7 mm | 9.2 mm | Non-toxic | 96.8 µM | Non-toxic | 83.7 µM | 15.2% | 83.7 µM | – | 0.93 | 16.3 mm |
